Assay results taken from ChEMBL document CHEMBL1275447 (Antimicrob Agents Chemother, 2008).
≈ marks a conversion by molar mass, not a printed value. Calls of active or inactive are those of the source. No cut-off for these calls is given here.

Columns and labels:
Pseudomonas aeruginosa [1] = test: Antibacterial activity against Pseudomonas aeruginosa isolate 869 by microdilution method; format: functional
Pseudomonas aeruginosa [2] = test: Antibacterial activity against Pseudomonas aeruginosa isolate 1055 by microdilution method; format: functional
Pseudomonas aeruginosa [3] = test: Antibacterial activity against Pseudomonas aeruginosa isolate 1062 by microdilution method; format: functional
Pseudomonas aeruginosa [4] = test: Antibacterial activity against Pseudomonas aeruginosa isolate 1082 by microdilution method; format: functional
Summary of the method: (§1)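 CLSI broth microdilution in cation-adjusted Mueller-Hinton broth (20–25 mg/liter Ca, 10–12.5 mg/liter Mg). Standard inoculum 10⁵ CFU/ml, incubated in ambient air. Clinical hospital isolates.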

Pseudomonas aeruginosa [5] = test: Antibacterial activity against Pseudomonas aeruginosa isolate 1058 by microdilution method; format: functional
Pseudomonas aeruginosa [6] = test: Antibacterial activity against Pseudomonas aeruginosa isolate 931 by microdilution method; format: functional; summary of the method: as §1
Pseudomonas aeruginosa [7] = test: Antibacterial activity against Pseudomonas aeruginosa isolate 944 by microdilution method; format: functional; summary of the method: as §1
Pseudomonas aeruginosa [8] = test: Antibacterial activity against Pseudomonas aeruginosa isolate 936 by microdilution method; format: functional
Pseudomonas aeruginosa [9] = test: Antibacterial activity against Pseudomonas aeruginosa isolate 1006 by microdilution method; format: functional
[10] = fT>MIC in human infected with Pseudomonas aeruginosa isolate 1029 at 500 mg administered as 1 hr infusion; format: functional
[11] = fT>MIC in human infected with Pseudomonas aeruginosa isolate 1055 at 500 mg administered as 1 hr infusion; format: functional
[12] = fT>MIC in human infected with Pseudomonas aeruginosa isolate 1062 at 500 mg administered as 1 hr infusion; format: functional
[13] = fT>MIC in human infected with Pseudomonas aeruginosa isolate 935 at 500 mg administered as 1 hr infusion; format: functional
[14] = fT>MIC in human infected with Pseudomonas aeruginosa isolate 1082 at 500 mg administered as 1 hr infusion; format: functional
[15] = fT>MIC in human infected with Pseudomonas aeruginosa isolate 979 at 500 mg administered as 1 hr infusion; format: functional
[16] = fT>MIC in human infected with Pseudomonas aeruginosa isolate 896 at 500 mg administered as 1 hr infusion; format: functional
[17] = fT>MIC in human infected with Pseudomonas aeruginosa isolate 968 at 500 mg administered as 1 hr infusion; format: functional
[18] = fT>MIC in human infected with Pseudomonas aeruginosa isolate 1058 at 500 mg administered as 4 hr infusion; format: functional
[19] = fT>MIC in human infected with Pseudomonas aeruginosa isolate 944 at 500 mg administered as 4 hr infusion; format: functional
[20] = fT>MIC in human infected with Pseudomonas aeruginosa isolate 1060 at 500 mg administered as 4 hr infusion; format: functional
[21] = fT>MIC in human infected with Pseudomonas aeruginosa isolate 936 at 500 mg administered as 4 hr infusion; format: functional
[22] = fT>MIC in neutropenic mouse infected with Pseudomonas aeruginosa isolate 935 at 500 mg administered as 1 hr infusion; format: functional
Summary of the method: (§2)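 Free-drug time above MIC simulated from one-compartment mouse serum PK (25.2% protein binding). The mice were cyclophosphamide-neutropenic and uranyl nitrate-renally impaired. Regimen was subcutaneous 10, 15, 2.5, 1.25, 0.5, 0.25 mg/kg at 0, 0.5, 2.5, 4, 5.5, 7 h, repeated every 8 h over 24 h.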

[23] = fT>MIC in neutropenic mouse infected with Pseudomonas aeruginosa isolate 1005 at 500 mg administered as 1 hr infusion; format: functional
[24] = fT>MIC in neutropenic mouse infected with Pseudomonas aeruginosa isolate 906 at 500 mg administered as 1 hr infusion; format: functional; summary of the method: as §2
[25] = fT>MIC in neutropenic mouse infected with Pseudomonas aeruginosa isolate 1036 at 500 mg administered as 1 hr infusion; format: functional
[26] = fT>MIC in neutropenic mouse infected with Pseudomonas aeruginosa isolate 869 at 500 mg administered as 4 hr infusion; format: functional
Summary of the method: (§3)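 Mouse fT>MIC was modelled with first-order one-compartment serum PK and 25.2% binding. Mice were neutropenic (cyclophosphamide) with uranyl nitrate renal impairment. Subcutaneous doses were 5.5, 2.25, 4.5, 4.5, 4.5, 4.5, 0.75, 0.375 mg/kg at 0, 0.5, 1.5, 2.5, 3.5, 4.5, 6, 7.5 h per 8-h interval over 24 h.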

[27] = fT>MIC in neutropenic mouse infected with Pseudomonas aeruginosa isolate 886 at 500 mg administered as 4 hr infusion; format: functional; summary of the method: as §3
[28] = fT>MIC in neutropenic mouse infected with Pseudomonas aeruginosa isolate 1082 at 500 mg administered as 4 hr infusion; format: functional; summary of the method: as §3
[29] = fT>MIC in neutropenic mouse infected with Pseudomonas aeruginosa isolate 979 at 500 mg administered as 4 hr infusion; format: functional; summary of the method: as §3
[30] = fT>MIC in neutropenic mouse infected with Pseudomonas aeruginosa isolate 936 at 500 mg administered as 4 hr infusion; format: functional; summary of the method: as §3
[31] = fT>MIC in neutropenic mouse infected with Pseudomonas aeruginosa isolate 988 at 500 mg administered as 4 hr infusion; format: functional; summary of the method: as §3
[32] = fT>MIC in neutropenic mouse infected with Pseudomonas aeruginosa isolate 1006 at 500 mg administered as 4 hr infusion; format: functional
[33] = fT>MIC in neutropenic mouse infected with Pseudomonas aeruginosa isolate 968 at 500 mg administered as 4 hr infusion; format: functional; summary of the method: as §3
[34] = Cmax in Pseudomonas aeruginosa ATCC 27853 infected neutropenic ICR mouse at 50 mg/kg, sc administered as single dose 2 hrs postinfection by HPLC; format: ADME, organism-based; design: dose 50 mg/kg, route subcutaneous; details: in vivo
Summary of the method: (§4)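 Neutropenic mice (cyclophosphamide ip 150 and 100 mg/kg, 4 and 1 days before inoculation) with uranyl nitrate 5 mg/kg ip 3 days before, for renal impairment. Thigh infection with ATCC 27853 at 10⁶ CFU/ml, 0.1 ml per thigh. Single sc doses 2 h later. Intracardiac blood from 6–12 mice per time point, eight time points over 4 h. Serum assayed by HPLC (linear 0.5–40 μg/ml). One-compartment first-order fit.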

[35] = Half-life in Pseudomonas aeruginosa ATCC 27853 infected neutropenic ICR mouse at 50 mg/kg, sc administered as single dose 2 hrs postinfection; format: ADME, organism-based; design: dose 50 mg/kg, route subcutaneous; details: in vivo; summary of the method: as §4
[36] = Clearance in Pseudomonas aeruginosa ATCC 27853 infected neutropenic ICR mouse at 150 mg/kg, sc administered as single dose 2 hrs postinfection; format: ADME, organism-based; design: dose 150 mg/kg, route subcutaneous; details: in vivo; summary of the method: as §4
[37] = Cmax in healthy human at 500 mg administered as as 4 hr infusion; format: ADME, organism-based; design: dose 500 mg; details: in vivo, iv
[38] = AUC in Pseudomonas aeruginosa ATCC 27853 infected neutropenic ICR mouse at 500 mg administered as 1 hr infusion; format: ADME, organism-based; details: plasma, iv
[39] = AUC in Pseudomonas aeruginosa ATCC 27853 infected neutropenic ICR mouse at 500 mg administered as 4 hr infusion; format: ADME, organism-based; details: plasma, iv
[40] = fT>MIC in neutropenic mouse thigh infection model at 4 to 8 ug/ml after 24 hrs; format: functional; summary of the method: as §2
Pseudomonas aeruginosa [41] = test: Antibacterial activity against Pseudomonas aeruginosa isolate 944 at 4 ug/ml after 24 hrs; format: functional, organism-based
Pseudomonas aeruginosa [42] = test: Antibacterial activity against Pseudomonas aeruginosa isolate at 8 to 16 ug/ml after 24 hrs; format: functional, organism-based
Pseudomonas aeruginosa [43] = test: Antibacterial activity against Pseudomonas aeruginosa isolate 944 by fractionation study; format: functional

`C[C@@H](O)[C@H]1C(=O)N2C(C(=O)O)=C(S[C@@H]3CN[C@H](CNS(N)(=O)=O)C3)[C@H](C)[C@H]12` [DORIPENEM] gave an MIC (Pseudomonas aeruginosa [1]) of 0.25 µg/mL (≈ 0.595 µM), an MIC (Pseudomonas aeruginosa [2]) of 0.5 µg/mL (≈ 1.19 µM) and an MIC (Pseudomonas aeruginosa [3]) of 0.5 µg/mL (≈ 1.19 µM). It also gave an MIC (Pseudomonas aeruginosa [4]) of 1 µg/mL (≈ 2.38 µM), an MIC (Pseudomonas aeruginosa [5]) of 2 µg/mL (≈ 4.76 µM) and an MIC (Pseudomonas aeruginosa [6]) of 4 µg/mL (≈ 9.51 µM). For the same compound, the MIC (Pseudomonas aeruginosa [7]) was 4 µg/mL (≈ 9.51 µM), the MIC (Pseudomonas aeruginosa [8]) was 8 µg/mL (≈ 19 µM) and the MIC (Pseudomonas aeruginosa [9]) was 8 µg/mL (≈ 19 µM). The “fT>MIC” value [10] was 100%, the “fT>MIC” value [11] was 72.5% and the “fT>MIC” value [12] was 72.5%. For the same compound, the “fT>MIC” value [13] was 55%, the “fT>MIC” value [14] was 55% and the “fT>MIC” value [15] was 40%. The “fT>MIC” value [16] was 17.5%, the “fT>MIC” value [17] was 7.5% and the fT>MIC [18] was 65%. The fT>MIC [19] was 55%, the fT>MIC [20] was 55% and the fT>MIC [21] was 0%. For the same compound, the fT>MIC [22] was 55%, the fT>MIC [23] was 55% and the fT>MIC [24] was 42.5%. For the same compound, the fT>MIC [25] was 42.5%, the “fT>MIC” value [26] was 100% and the “fT>MIC” value [27] was 100%. The “fT>MIC” value [28] was 82.5%, the “fT>MIC” value [29] was 70% and the “fT>MIC” value [30] was 0%. The “fT>MIC” value [31] was 0%, the “fT>MIC” value [32] was 0% and the “fT>MIC” value [33] was 0%. For the same compound, the Cmax [34] was 59700 ng/mL, the half-life [35] was 20.4 min and the CL/F [36] was 14.2 mL/min/kg. The Cmax [37] was 7790 ng/mL, the AUC at 1 h [38] was 37600 ng·h/mL and the AUC at 4 h [39] was 34400 ng·h/mL. For the same compound, the “fT>MIC” value [40] was 20%, the Activity (Pseudomonas aeruginosa [41]) was “inactive” and the Activity (Pseudomonas aeruginosa [42]) was “inactive”. It also gave an MIC (Pseudomonas aeruginosa [43]) of 3 µg/mL (≈ 7.13 µM).
